From ChEMBL document CHEMBL1135742, “Modification of the structure of a metallopeptide: synthesis and biological evaluation of (111)In-labeled DOTA-conjugated rhenium-cyclized alpha-MSH analogues” (J Med Chem, 2002)

Experiments:
Assay type in all cases: functional, organism-based
Mus musculus [1] = species on record: Mus musculus; assay: Uptake of [111In]-labeled compound in muscle at 2 hr pi in the absence of […]; conditions: Muscle tissue
Summary of the method: (§1)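 C57 BL/6 female mice, 7–8 weeks old, inoculated s.c. in right flank with 1×10^6 B16/F1 melanoma cells. Used 9–10 days later at tumor weight ~500 mg. […] HPLC-purified 111In-DOTA peptide (neutral pH) given via tail vein, with or without […]. Killed 2 h pi. Tissues weighed and gamma-counted. Uptake expressed as % ID/g.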

Mus musculus [2] = species on record: Mus musculus; assay: Uptake of [111In]-labeled compound in heart at 2 hr pi in the absence of […]; summary of the method: as §1
Mus musculus [3] = species on record: Mus musculus; assay: Uptake of [111In]-labeled compound in spleen at 2 hr pi in the absence of 10 mg NDP; summary of the method: as §1
Mus musculus [4] = species on record: Mus musculus; assay: Uptake of [111In]-labeled compound in lung at 2 hr pi in the absence of […]; summary of the method: as §1
Mus musculus [5] = species on record: Mus musculus; assay: Uptake of [111In]-labeled compound in lung at 2 hr pi in the presence of […]; summary of the method: as §1
Mus musculus [6] = species on record: Mus musculus; assay: Uptake of [111In]-labeled compound in liver at 2 hr pi in the presence of […]; summary of the method: as §1
Mus musculus [7] = species on record: Mus musculus; assay: Uptake of [111In]-labeled compound in heart at 2 hr pi in the presence of […]; summary of the method: as §1

DOTA-ReCCEHdFRWCRPV-NH2
ID/g (Mus musculus [1]): 0.03%
ID/g (Mus musculus [2]): 0.07%
ID/g (Mus musculus [3]): 0.27%
ID/g (Mus musculus [4]): 0.3%
ID/g (Mus musculus [5]): 0.44%
ID/g (Mus musculus [6]): 1.61%
ID/g (Mus musculus [7]): 0.33%
